Active and inactive are the calls of the source. The rule behind the calls is not given here.
Assays:
[1] = tested on: Rattus norvegicus; experiment: Delta BP refers to oral hypotensive activity of compound which is evaluated at 4 hr and 24 hr in restrained, normotensive conscious rats at a dose of 50 mg/kg; -22/-25; assay type: functional
In short: (§1)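 Female Sprague-Dawley rats, normotensive, restrained in a towel. Blood pressure was read directly via chronic indwelling aortic cannulas exteriorized at the nape, before and 4 and 24 h after an oral dose suspended in carboxymethylcellulose (10 mL/kg). Values from two animals were averaged at each time; a mean change of at least 5 mmHg was taken as significant (p < 0.05).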

[2] = tested on: Rattus norvegicus; experiment: Delta BP refers to oral hypotensive activity of compound which is evaluated at 4 hr and 24 hr in restrained, normotensive conscious rats at a dose of 50 mg/kg; -16/3; assay type: functional; settings: dose 15 mg/kg, in the assay text read “dose of 15 mg/kg” for “dose of 50 mg/kg”; in short: as §1
[3] = tested on: Rattus norvegicus; experiment: Delta BP refers to oral hypotensive activity of compound which is evaluated at 4 hr and 24 hr in restrained, normotensive conscious rats at a dose of 50 mg/kg; 0/-1; assay type: functional; in short: as §1
[4] = tested on: Rattus norvegicus; experiment: Delta BP refers to oral hypotensive activity of compound which is evaluated at 4 hr and 24 hr in restrained, normotensive conscious rats at a dose of 50 mg/kg; -4/-10; assay type: functional; in short: as §1
[5] = tested on: Rattus norvegicus; experiment: Delta BP refers to oral hypotensive activity of compound which is evaluated at 4 hr and 24 hr in restrained, normotensive conscious rats at a dose of 50 mg/kg; assay type: functional, organism-based; set-up: dose 50 mg/kg; in short: as §1
[6] = tested on: Rattus norvegicus; experiment: Delta BP refers to oral hypotensive activity of compound which is evaluated at 4 hr and 24 hr in restrained, normotensive conscious rats at a dose of 50 mg/kg; -9/-10; assay type: functional; in short: as §1
[7] = tested on: Rattus norvegicus; experiment: Delta BP refers to oral hypotensive activity of compound which is evaluated at 4 hr and 24 hr in restrained, normotensive conscious rats at a dose of 50 mg/kg; -17/-16; assay type: functional; in short: as §1
[8] = tested on: Rattus norvegicus; experiment: Delta BP refers to oral hypotensive activity of compound which is evaluated at 4 hr and 24 hr in restrained, normotensive conscious rats at a dose of 50 mg/kg; -15/3; assay type: functional; in short: as §1
[9] = tested on: Rattus norvegicus; experiment: Delta BP refers to oral hypotensive activity of compound which is evaluated at 4 hr and 24 hr in restrained, normotensive conscious rats at a dose of 50 mg/kg; -26/-21; assay type: functional; in short: as §1
[10] = tested on: Rattus norvegicus; experiment: Delta BP refers to oral hypotensive activity of compound which is evaluated at 4 hr and 24 hr in restrained, normotensive conscious rats at a dose of 15 mg/kg; -24/-5; assay type: functional; in short: as §1
[11] = tested on: Rattus norvegicus; experiment: Delta BP refers to oral hypotensive activity of compound which is evaluated at 4 hr and 24 hr in restrained, normotensive conscious rats at a dose of 15 mg/kg; -13/-14; assay type: functional; in short: as §1
[12] = tested on: Rattus norvegicus; experiment: Delta BP refers to oral hypotensive activity of compound which is evaluated at 4 hr and 24 hr in restrained, normotensive conscious rats at a dose of 50 mg/kg; -12/-5; assay type: functional; in short: as §1
[13] = tested on: Rattus norvegicus; experiment: Delta BP refers to oral hypotensive activity of compound which is evaluated at 4 hr and 24 hr in restrained, normotensive conscious rats at a dose of 50 mg/kg; 2/2; assay type: functional; in short: as §1
[14] = tested on: Rattus norvegicus; experiment: Delta BP refers to oral hypotensive activity of compound which is evaluated at 4 hr and 24 hr in restrained, normotensive conscious rats at a dose of 50 mg/kg; -16/-26; assay type: functional; in short: as §1
[15] = tested on: Rattus norvegicus; experiment: Delta BP refers to oral hypotensive activity of compound which is evaluated at 4 hr and 24 hr in restrained, normotensive conscious rats at a dose of 50 mg/kg; -8/-10; assay type: functional; in short: as §1
[16] = tested on: Rattus norvegicus; experiment: Delta BP refers to oral hypotensive activity of compound which is evaluated at 4 hr and 24 hr in restrained, normotensive conscious rats at a dose of 50 mg/kg; 0/-14; assay type: functional; in short: as §1
[17] = tested on: Rattus norvegicus; experiment: Delta BP refers to oral hypotensive activity of compound which is evaluated at 4 hr and 24 hr in restrained, normotensive conscious rats at a dose of 50 mg/kg; 3/2; assay type: functional; in short: as §1
[18] = tested on: Rattus norvegicus; experiment: Delta BP refers to oral hypotensive activity of compound which is evaluated at 4 hr and 24 hr in restrained, normotensive conscious rats at a dose of 50 mg/kg; -18/-28; assay type: functional; in short: as §1
[19] = tested on: Rattus norvegicus; experiment: Delta BP refers to oral hypotensive activity of compound which is evaluated at 4 hr and 24 hr in restrained, normotensive conscious rats at a dose of 15 mg/kg; -8/-10; assay type: functional; in short: as §1
[20] = tested on: Rattus norvegicus; experiment: Delta BP refers to oral hypotensive activity of compound which is evaluated at 4 hr and 24 hr in restrained, normotensive conscious rats at a dose of 50 mg/kg; -4/-2; assay type: functional; in short: as §1

In the case of COc1cc2c(cc1OC)C(CCCN1CCN(c3ccc(F)cc3)CC1)(c1ccc(F)cc1)OCC2 (configuration not stated), the Delta blood pressure [1] is reported as -22 mmHg and the Delta blood pressure [2] is reported as -16 mmHg.

COc1cc2c(cc1OC)C(C)(C)COC2CCN1CCN(c2cccc(C(F)(F)F)c2)CC1 (configuration not stated) was tested, and the Delta blood pressure [3] was 0 mmHg.

Work on COc1cc2c(cc1OC)C(C)(C)COC2CCN1CCN(c2cccc(Cl)c2)CC1 (configuration not stated) yielded a Delta blood pressure [4] of -4 mmHg.

In the case of COc1cc2c(cc1OC)C(CCCN1CCN(c3ccccc3C)CC1)(c1ccc(F)cc1)OCC2 (configuration not stated), the Delta blood pressure [5] is reported as “inactive”.

With COc1cc2c(cc1OC)C(C)(CCN1CCN(c3ccccc3OC)CC1)OCC2 (configuration not stated) the Delta blood pressure [6] was -9 mmHg.

COc1cc2c(cc1OC)C(C)(CCN1CCN(c3ccccn3)CC1)OCC2 (configuration not stated) was tested, and the Delta blood pressure [5] was “inactive”.

With COc1cc2c(cc1OC)C(CCN1CCN(c3ccccc3)CC1)OC(C)(C)C2 (configuration not stated) the Delta blood pressure [5] was “inactive”.

For COc1cc2c(cc1OC)C(CCN1CCN(c3ccccc3OC)CC1)OC(C)(C)C2 (configuration not stated), the Delta blood pressure [7] was -17 mmHg and the Delta blood pressure [8] was -15 mmHg.

With COc1cc2c(cc1OC)C(CCCN1CCN(c3ccc(Cl)cc3)CC1)(c1ccc(F)cc1)OCC2 (configuration not stated) the Delta blood pressure [5] was “inactive”.

For COc1cc2c(cc1OC)C(C)(CCCN1CCN(c3ccccc3Cl)CC1)OCC2 (configuration not stated), the Delta blood pressure [5] was “inactive”.

COc1cc2c(cc1OC)C(C)(CCCN1CCN(c3ccccc3C)CC1)OCC2 (configuration not stated) gave a Delta blood pressure [9] of -26 mmHg and a Delta blood pressure [10] of -24 mmHg.

With COc1cc2c(cc1OC)C(CCCN1CCN(c3cccc(C(F)(F)F)c3)CC1)(c1ccc(F)cc1)OCC2 (configuration not stated) the Delta blood pressure [5] was “inactive”.

With COc1cc2c(cc1OC)C(C)(C)COC2CCN1CCN(c2ccccn2)CC1 (configuration not stated) the Delta blood pressure [5] was “inactive”.

Work on COc1cc2c(cc1OC)C(CCN1CCN(c3ccccn3)CC1)OCC2 (configuration not stated) yielded a Delta blood pressure [11] of -13 mmHg and a Delta blood pressure [12] of -12 mmHg.

COc1cc2c(cc1OC)C(CN1CCN(c3cccc(C(F)(F)F)c3)CC1)OCC2 (configuration not stated) showed a Delta blood pressure [13] of 2 mmHg.

COc1cc2c(cc1OC)C(C)(CCN1CCN(c3ccccc3C)CC1)OCC2 (configuration not stated) was tested, and the Delta blood pressure [5] was “inactive”.

In the case of COc1cc2c(cc1OC)C(C)(CCCN1CCN(c3cccc(Cl)c3)CC1)OCC2 (configuration not stated), the Delta blood pressure [5] is reported as “inactive”.

COc1cc2c(cc1OC)C(C)(CCN1CCN(c3ccc(F)cc3)CC1)OCC2 (configuration not stated) was tested, and the Delta blood pressure [14] was -16 mmHg.

Compound COc1cc2c(cc1OC)C(C)(CCN1CCN(c3ccc(Cl)cc3)CC1)OCC2 (configuration not stated) has a Delta blood pressure [15] of -8 mmHg.

In the case of COc1cc2c(cc1OC)C(CCN1CCN(c3ccccn3)CC1)OC(C)(C)C2 (configuration not stated), the Delta blood pressure [5] is reported as “inactive”.

COc1cc2c(cc1OC)C(C)(CCN1CCN(c3cccc(C(F)(F)F)c3)CC1)OCC2 (configuration not stated) was tested, and the Delta blood pressure [5] was “inactive”.

For COc1cc2c(cc1OC)C(CN1CCN(c3ccc(F)cc3)CC1)OCC2 (configuration not stated), the Delta blood pressure [16] was 0 mmHg.

Compound COc1cc2c(cc1OC)C(CCN1CCN(c3ccccc3Cl)CC1)OCC2 (configuration not stated) has a Delta blood pressure [17] of 3 mmHg.

For COc1cc2c(cc1OC)C(C)(C)COC2CCN1CCN(c2ccccc2C)CC1 (configuration not stated), the Delta blood pressure [18] was -18 mmHg and the Delta blood pressure [19] was -8 mmHg.

For COc1cc2c(cc1OC)C(CCN1CCN(c3ccccc3Cl)CC1)OC(C)(C)C2 (configuration not stated), the Delta blood pressure [5] was “inactive”.

COc1cc2c(cc1OC)C(C)(C)COC2CCN1CCN(c2ccccc2OC)CC1 (configuration not stated) was tested, and the Delta blood pressure [5] was “inactive”.

In the case of COc1cc2c(cc1OC)C(C)(CCCN1CCN(c3ccccc3)CC1)OCC2 (configuration not stated), the Delta blood pressure [20] is reported as -4 mmHg.

Reference: ChEMBL document CHEMBL1122179, “1-(alkylamino)isochromans: hypotensives with peripheral and central activities” (J Med Chem, 1982)
